Data published in ChEMBL document CHEMBL4270609, “Purple acid phosphatase inhibitors as leads for osteoporosis chemotherapeutics” (Eur J Med Chem, 2018).
Active and inactive are the calls of the source. The calls are words filed in the database; no cut-off is given here.

How the values were obtained:
[1] = biological target: T1, Tartrate-resistant acid phosphatase type 5 (Sus scrofa) (UniProt P09889); assay: Competitive inhibition of pig purple acid phosphatase Fe(3)Fe(2) state assessed as enzyme-inhibitor complex using pNPP as substrate by UV/Vis spectrophotometric method
T1 sequence (whole entry): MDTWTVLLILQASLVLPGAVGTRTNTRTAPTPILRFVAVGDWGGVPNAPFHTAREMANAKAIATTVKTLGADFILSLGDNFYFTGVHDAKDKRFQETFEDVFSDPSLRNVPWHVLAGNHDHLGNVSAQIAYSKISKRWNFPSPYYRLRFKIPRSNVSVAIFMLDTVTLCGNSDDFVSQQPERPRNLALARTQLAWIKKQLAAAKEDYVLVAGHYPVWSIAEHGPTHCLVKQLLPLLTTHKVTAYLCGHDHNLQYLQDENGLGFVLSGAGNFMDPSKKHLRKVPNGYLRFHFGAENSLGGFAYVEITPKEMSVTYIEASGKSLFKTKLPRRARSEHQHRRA
Method in brief: (§1)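 Pig PAP was from sow uterine fluid and pre-reduced to Fe(III)Fe(II) with 0.77 mM β-mercaptoethanol (10 min, 37 °C); rkbPAP was purified from red kidney beans. Assays ran at 25 °C, pH 4.9 (0.1 M acetate, 25% DMSO) with 12 nM enzyme, pNPP 1–12.5 mM and inhibitor 50–300 μM. p-Nitrophenol was read at 405 nm. Kic and Kiuc came from non-linear fit to the general inhibition equation.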

[2] = biological target: T2, Fe(3+)-Zn(2+) purple acid phosphatase (Phaseolus vulgaris) (UniProt P80366); assay: Competitive inhibition of red kidney bean purple acid phosphatase Fe(3)Fe(2) state assessed as enzyme-inhibitor complex using pNPP as substrate by UV/Vis spectrophotometric method; method in brief: as §1
T2 sequence (whole entry): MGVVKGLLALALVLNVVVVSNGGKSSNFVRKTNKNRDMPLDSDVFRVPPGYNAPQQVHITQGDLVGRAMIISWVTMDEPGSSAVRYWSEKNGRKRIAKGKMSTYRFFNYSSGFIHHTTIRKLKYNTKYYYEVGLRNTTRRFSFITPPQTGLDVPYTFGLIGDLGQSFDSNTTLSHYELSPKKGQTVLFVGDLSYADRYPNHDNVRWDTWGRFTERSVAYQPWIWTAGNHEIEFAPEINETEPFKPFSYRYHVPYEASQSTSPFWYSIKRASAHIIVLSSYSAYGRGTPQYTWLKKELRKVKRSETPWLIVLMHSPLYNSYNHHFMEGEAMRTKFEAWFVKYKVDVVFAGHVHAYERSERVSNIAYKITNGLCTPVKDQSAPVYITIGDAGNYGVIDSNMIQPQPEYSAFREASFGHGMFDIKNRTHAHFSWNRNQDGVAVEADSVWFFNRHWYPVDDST

[3] = biological target: T1, Tartrate-resistant acid phosphatase type 5 (Sus scrofa); assay: Uncompetitive inhibition of pig purple acid phosphatase Fe(3)Fe(2) state assessed as enzyme-substrate-inhibitor complex using pNPP as substrate by UV/Vis spectrophotometric method; method in brief: as §1
[4] = biological target: T1, Tartrate-resistant acid phosphatase type 5 (Sus scrofa); assay: Inhibition of pig purple acid phosphatase Fe(3)Fe(2) state assessed as enzyme-inhibitor complex at 100 uM using pNPP as substrate by UV/Vis spectrophotometric method
Method in brief: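 Used 5 mM pNPP substrate and 12 nM enzyme in 0.1 M acetate pH 4.9 with 25% DMSO at 25 °C. p-Nitrophenol formation was followed at 405 nm; result expressed as percentage inhibition.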

[5] = biological target: T2, Fe(3+)-Zn(2+) purple acid phosphatase (Phaseolus vulgaris); assay: Uncompetitive inhibition of red kidney bean purple acid phosphatase Fe(3)Fe(2) state assessed as enzyme-substrate-inhibitor complex using pNPP as substrate by UV/Vis spectrophotometric method; method in brief: as §1

Row | SMILES | Kic [1] [µM] | Kic [2] [µM] | inhibition [4] | further results
1 | O=C(O)c1csc(-c2ccccc2Cl)n1 | 630 | 920 |  | Kiuc [3]: 350 µM
2 | O=C(O)[C@@H]1CSC(c2ccccc2)N1 (some centres not stated) |  |  | inactive | 
3 | COc1ccc(C2N[C@H](C(=O)O)CS2)cc1 (some centres not stated) |  |  | inactive | 
4 | O=C(O)[C@@H]1CSC(c2ccco2)N1 (some centres not stated) |  |  | inactive | 
5 | COc1ccc(-c2nc(C(=O)O)cs2)cc1 | 120 | 400 |  | Kiuc [5]: 770 µM
6 | O=C(O)[C@@H]1CSC(c2ccc(O)cc2)N1 (some centres not stated) |  |  | inactive | 
7 | O=C(O)[C@@H]1CSC(c2ccccc2O)N1 (some centres not stated) |  |  | inactive | 

The next lines start with results.

Row | Kic [1] [µM] | Kic [2] [µM] | inhibition [4] | SMILES | further results
8 | 33 | 185 |  | O=C(O)c1csc(-c2cccc3ccccc23)n1 | Kiuc [3]: 110 µM
9 | 49 | 530 |  | O=C(O)c1csc(-c2ccc(Cl)cc2)n1 | 
10 |  |  | inactive | O=C(O)[C@@H]1CSC(c2cccc3ccccc23)N1 (some centres not stated) | 
11 |  |  | inactive | Cc1ccc(C2N[C@H](C(=O)O)CS2)cc1 (some centres not stated) | 
12 | 190 |  |  | O=C(O)c1csc(-c2ccccc2)n1 | 
13 |  |  | inactive | O=C(O)[C@@H]1CSC(c2c(O)ccc3ccccc23)N1 (some centres not stated) | 
14 | 42 | 340 |  | Cc1ccc(-c2nc(C(=O)O)cs2)cc1 | 
